Values after ≈ are worked out from the molar mass of the structure shown. Like-named read-outs stand apart in the source and are kept apart here.
Tests used:
[1] = previously reported; cited from earlier work
[2] = human liver microsomes; previously reported; cited from earlier work
[3] = mouse liver microsomes, previously reported, cited from earlier work; for predicted Eh (M): predicted hepatic extraction ratio
[4] = mouse, oral, 10 mg/kg, plasma concentrations; cited from earlier work
[5] = pH 7.4; previously reported; cited from earlier work
[6] = In vitro metabolism in human liver microsomes; type: in vitro ADME; details: for microsomal CLint: human, liver microsomes; for predicted Eh (H): predicted hepatic extraction ratio, human liver microsomes
Summary of the method: (§1)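 Liver microsomes at 0.4 or 0.5 mg/mL protein were incubated at 37 °C with 0.5 or 1 μM test compound. Remaining compound in the supernatant was quantified by LC–MS at time points over 0–60 min. In vitro CLint and predicted hepatic extraction ratio were calculated from the depletion data.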

[7] = In vitro metabolism in mouse liver microsomes; type: in vitro ADME; details: for predicted Eh (M): predicted hepatic extraction ratio, mouse liver microsomes
Summary of the method: as §1

[8] = test system: P. falciparum 3D7 parasites; assay: P. falciparum 3D7 growth assay; type: cell-based; details: Pf3D7 EC50 relative to 1
[9] = Kinetic aqueous solubility by nephelometry, pH 6.5; type: physicochemical; details: phosphate buffer, pH 6.5, aqueous buffer, kinetic from dmso stock
Summary of the method: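 Test compound in DMSO was spiked into pH 6.5 phosphate buffer (final DMSO 1 v/v %) and incubated 30 min at room temperature. A solubility range was assigned by nephelometry.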

[10] = Mouse pharmacokinetics after oral administration; type: in vivo
Summary of the method: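 Both arms used a single oral gavage dose. Plasma arm: male Swiss outbred mice, 20 mg/kg as a suspension in 0.5% CMC, 0.5% benzyl alcohol and 0.4% Tween 80. Plasma was sampled over 24 h and measured by LC–MS. Blood arm: 10 mg/kg in 0.1% methylcellulose. Serial blood was taken 0.5–24 h, lysed with water and analysed by LC–MS/MS. Parameters came from noncompartmental analysis.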

[11] = test system: P. falciparum Pf3D7^0087/N9; assay: SCID mouse model of P. falciparum infection; type: in vivo
Summary of the method: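 NOD-scid IL2Rγnull mice (23–36 g) engrafted with human erythrocytes were infected iv with 20 × 10^6 Pf3D7^0087/N9 parasites. Test compound in 1% methylcellulose was given by oral gavage once daily for 4 days from day 3 (10–60 mg/kg), with actual doses verified by measuring the formulations. Parasitemia was measured by FACS and blood drug by LC–MS–MS. ED90 was set on day 7.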

[12] = male, Swiss outbred, plasma, 20 mg/kg

| microsomal CLint [6] | microsomal CLint ([7]; mouse, liver microsomes) | solubility kinetic at 30 min [9] | predicted Eh (H) [6] | predicted Eh (M) [7] | Compound | other results |
| --- | --- | --- | --- | --- | --- | --- |
| 32 µL/min/mg | 233 µL/min/mg | < 1.6 µg/mL | 0.56 | 0.91 | Cc1nc(NC2CCc3ccc(Br)cc3C2)c2c(C)noc2n1 (centres unmarked) [Compound 11, N-(7-Bromo-1,2,3,4-tetrahydronaphthalen-2-yl)-3,6-dimethylisoxazolo[5,4-d]pyrimidin-4-amine] | fold less potent than 1 on P. falciparum parasites [8]: 2–4 fold |
| 19 µL/min/mg | 138 µL/min/mg | < 1.6 µg/mL | 0.42 | 0.86 | Cc1nc(NC2CCc3cc(Br)ccc3C2)c2c(C)noc2n1 (centres unmarked) [Compound 12, N-(6-Bromo-1,2,3,4-tetrahydronaphthalen-2-yl)-3,6-dimethylisoxazolo[5,4-d]pyrimidin-4-amine] | – |
| 8 µL/min/mg | 13 µL/min/mg | 25 to 50 µg/mL (≈ 80.8 to 162 µM) | 0.25 | 0.36 | Cc1nc(Nc2ccc(C(F)(F)F)nc2)c2c(C)noc2n1 [Compound 16, 3,6-Dimethyl-N-(6-(trifluoromethyl)pyridin-3-yl)isoxazolo[5,4-d]pyrimidin-4-amine] | – |
| 13 µL/min/mg | 73 µL/min/mg | < 1.6 µg/mL | 0.34 | 0.76 | Cc1nc(Nc2ccc(S(F)(F)(F)(F)F)cc2)c2c(C(F)(F)F)noc2n1 [Compound 32, 6-Methyl-N-(4-(pentafluoro-l6-sulfanyl)phenyl)-3-(trifluoromethyl)isoxazolo[5,4-d]pyrimidin-4-amine] | – |
| 18 µL/min/mg | 36 µL/min/mg | 1.6 to 3.1 µg/mL (≈ 4.42 to 8.56 µM) | 0.41 | 0.61 | Cc1noc2nc(C(F)(F)F)nc(Nc3ccc(C(F)(F)F)cc3)c12 [Compound 35, 3-Methyl-6-(trifluoromethyl)-N-(4-(trifluoromethyl)phenyl)isoxazolo[5,4-d]pyrimidin-4-amine] | – |

The next lines start with the molecule.

| Compound | microsomal CLint [6] | microsomal CLint ([7]; mouse, liver microsomes) | solubility kinetic at 30 min [9] | predicted Eh (H) [6] | predicted Eh (M) [7] | other results |
| --- | --- | --- | --- | --- | --- | --- |
| Cc1cc(Nc2ccc(S(F)(F)(F)(F)F)cc2)n2nc(C(C)(F)F)nc2n1 [Compound 1] | – | – | – | – | – | kinetic solubility pH 6.5 [1]: 12.5–25 μg/mL; CLint (H) [2]: 4.3 μL/min/mg protein; CLint (M) [3]: 2.8 μL/min/mg protein; predicted Eh (M) [3]: <0.2/<0.2; AUCinf [4]: 23 µM·h |
| Cc1cc(Nc2ccc(C(F)(F)F)nc2)n2nc(C(C)(F)F)nc2n1 [Compound 2] | – | – | – | – | – | log DpH7.4 [5]: 2.5; kinetic solubility pH 6.5 [1]: >100 μg/mL; CLint (H) [2]: 2.2 μL/min/mg protein; CLint (M) [3]: < 7 μL/min/mg protein; predicted Eh (M) [3]: < 0.01 |
| Cc1nc(Nc2ccc(C)c(Cl)c2)c2c(C)noc2n1 [Compound 3] | 6.2 µL/min/mg | 28 µL/min/mg | – | – | – | CLint (M) ([7]; mouse, liver microsomes): rapidly metabolized |
| Cc1nc(NC2CCc3ccc(Cl)cc3C2)c2c(C)noc2n1 (centres unmarked) [Compound 9, N-(7-Chloro-1,2,3,4-tetrahydronaphthalen-2-yl)-3,6-dimethylisoxazolo[5,4-d]pyrimidin-4-amine] | 36 µL/min/mg | 183 µL/min/mg | 1.6 to 3.1 µg/mL (≈ 4.87 to 9.43 µM) | 0.59 | 0.89 | fold less potent than 1 on P. falciparum parasites [8]: 2–4 fold |
| Cc1nc(NC2CCc3cc(Cl)ccc3C2)c2c(C)noc2n1 (centres unmarked) [Compound 10, N-(6-Chloro-1,2,3,4-tetrahydronaphthalen-2-yl)-3,6-dimethylisoxazolo[5,4-d]pyrimidin-4-amine] | 23 µL/min/mg | 179 µL/min/mg | 1.6 to 3.1 µg/mL (≈ 4.87 to 9.43 µM) | 0.47 | 0.89 | – |
| Cc1nc(NC2Cc3cc(F)c(F)cc3C2)c2c(C)noc2n1 [Compound 13, N-(5,6-Difluoro-2,3-dihydro-1H-inden-2-yl)-3,6-dimethylisoxazolo[5,4-d]pyrimidin-4-amine] | 17 µL/min/mg | 143 µL/min/mg | 3.1 to 6.3 µg/mL (≈ 9.8 to 19.9 µM) | 0.39 | 0.86 | AUC(0-inf) [10, 12]: 4.2 µM·h; Cmax [10, 12]: 2100 nM; Tmax [10, 12]: 60 min |
| Cc1nc(Nc2ccc(S(F)(F)(F)(F)F)cc2)c2c(C)noc2n1 [Compound 14, 3,6-Dimethyl-N-(4-(pentafluoro-l6-sulfanyl)phenyl)isoxazolo[5,4-d]pyrimidin-4-amine] | 20 µL/min/mg | 38 µL/min/mg | 6.3 to 12.5 µg/mL (≈ 17.2 to 34.1 µM) | 0.44 | 0.63 | fold less potent than 1 on P. falciparum parasites [8]: 2–4 fold; AUC(0-inf) ([10]; whole blood, 10 mg/kg): 3.8 µM·h; Cmax ([10]; whole blood, 10 mg/kg): 1300 nM; Tmax ([10]; whole blood, 10 mg/kg): 45 min; ED90 (90% reduction in parasitemia) ([11]; SCID mice, oral QD for 4 days, data collected 24 h after the last dose): ~63 mg/kg; ED90 fold higher than that for 1 ([11]; same SCID model, once daily (QD) dosing, comparison with 1 from ref 26): ≥ 8 fold |
| Cc1nc(Nc2ccc(C(F)(F)F)cc2)c2c(C)noc2n1 [Compound 15, 3,6-Dimethyl-N-(4-(trifluoromethyl)phenyl)isoxazolo[5,4-d]pyrimidin-4-amine] | 24 µL/min/mg | 28 µL/min/mg | 6.3 to 12.5 µg/mL (≈ 20.4 to 40.5 µM) | 0.48 | 0.55 | – |
| Cc1nc(NC2Cc3cc(F)c(F)cc3C2)c2c(C(F)(F)F)noc2n1 [Compound 30, N-(5,6-Difluoro-2,3-dihydro-1H-inden-2-yl)-6-methyl-3-(Trifluoromethyl)isoxazolo[5,4-d]pyrimidin-4-amine] | 26 µL/min/mg | 328 µL/min/mg | 1.6 to 3.1 µg/mL (≈ 4.32 to 8.37 µM) | 0.5 | 0.93 | – |
| Cc1nc(Nc2ccc(C(F)(F)F)cc2)c2c(C(F)(F)F)noc2n1 [Compound 31, 6-Methyl-3-(trifluoromethyl)-N-(4-(trifluoromethyl)phenyl)isoxazolo[5,4-d]pyrimidin-4-amine] | 13 µL/min/mg | 76 µL/min/mg | 1.6 to 3.1 µg/mL (≈ 4.42 to 8.56 µM) | 0.33 | 0.77 | – |
| Cc1noc2nc(C(F)(F)F)nc(Nc3ccc(S(F)(F)(F)(F)F)cc3)c12 [Compound 36, 3-Methyl-N-(4-(pentafluoro-l6-sulfanyl)phenyl)-6-(trifluoromethyl)isoxazolo[5,4-d]pyrimidin-4-amine] | 10 µL/min/mg | 26 µL/min/mg | 1.6 to 3.1 µg/mL (≈ 3.81 to 7.38 µM) | 0.28 | 0.53 | – |
